Results taken from ChEMBL document CHEMBL5724801, “EUbOPEN Chemogenomics Library - Multiplex” (2024).
“And” between values parts separate entries of the source, which are not always exact repeats. Identical values can stand only once.

Test system: Fibroblast
Test: Multiplex assay against human fibroblast
Format: toxicity, cell-based
In short: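 Cells were classed with CellPathfinder machine-learning gating, first as Hoechst high-intensity objects or normal cells, then (normal cells) as healthy, pyknosed or fragmented nuclei, and finally (pyknosed cells) as mitotic or apoptotic. Staining of live cells at seeding used Hoechst33342, BioTracker Green Microtubule Cytoskeleton Dye, MitoTracker Red and Annexin V Alexa Fluor 680, with imaging on a CQ1 microscope at 37°C and 5% CO2 after compound addition. Tubulin, mitochondrial-mass and membrane-permeability phenotypes are per cents of healthy-nucleus cells.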

[1] = 12 h, 1 µM, compound concentration 1 uM
[2] = 12 h, 10 µM, compound concentration 10 uM
[3] = 24 h, 1 µM, compound concentration 1 uM
[4] = 24 h, 10 µM, compound concentration 10 uM
[5] = 48 h, 1 µM, compound concentration 1 uM
[6] = 48 h, 10 µM, compound concentration 10 uM

O=C(CCCc1ccccc1)Nc1nc2ccccc2c(=O)s1
Population Apoptotic (%) [1]: 58% and 34% | Population Fragmented Nuclei (%) [1]: 9% and 19% | Population Healthy Nuclei (%) [1]: 66% and 49% | Population Hoechst High Intensity Objects (%) [1]: 2% and 3% | Population Membrane Permeable-Phenotype (%) [1]: 0% and 9% | Population Mitochondria Different-Phenotype (%) [1]: 4% and 7% | Population Mitotic Cells (%) [1]: 41% and 65% | Population Normal (%) [1]: 97% and 96% | Population Pyknosed Nuclei (%) [1]: 23% and 31% | Population Tubulin-Different-Phenotype (%) [1]: 34% and 35% | Total Cell Count [1]: 127 and 135 | Population Apoptotic (%) [2]: 51% and 31% | Population Fragmented Nuclei (%) [2]: 21% and 26% | Population Healthy Nuclei (%) [2]: 58% and 38% | Population Hoechst High Intensity Objects (%) [2]: 2% and 12% | Population Mitotic Cells (%) [2]: 48% and 68% | Population Normal (%) [2]: 97% and 87% | Population Pyknosed Nuclei (%) [2]: 20% and 35% | Population Tubulin-Different-Phenotype (%) [2]: 28% and 48% | Total Cell Count [2]: 147 and 133 | Population Apoptotic (%) [3]: 50% and 42% | Population Fragmented Nuclei (%) [3]: 13% and 21% | Population Healthy Nuclei (%) [3]: 68% and 51% | Population Hoechst High Intensity Objects (%) [3]: 2% and 5% | Population Membrane Permeable-Phenotype (%) [3]: 0% and 4% | Population Mitochondria Different-Phenotype (%) [3]: 5% and 4% | Population Mitotic Cells (%) [3]: 50% and 57% | Population Normal (%) [3]: 97% and 94% | Population Pyknosed Nuclei (%) [3]: 18% and 26% | Population Tubulin-Different-Phenotype (%) [3]: 20% and 35% | Total Cell Count [3]: 147 and 131 | Population Apoptotic (%) [4]: 46% and 53% | Population Fragmented Nuclei (%) [4]: 19% and 34% | Population Healthy Nuclei (%) [4]: 60% and 39% | Population Hoechst High Intensity Objects (%) [4]: 5% | Population Membrane Permeable-Phenotype (%) [4]: 0% and 18% | Population Mitotic Cells (%) [4]: 53% and 46% | Population Normal (%) [4]: 94% | Population Pyknosed Nuclei (%) [4]: 20% and 25% | Total Cell Count [4]: 135 and 134 | Population Apoptotic (%) [5]: 59% and 42% | Population Fragmented Nuclei (%) [5]: 13% and 26% | Population Healthy Nuclei (%) [5]: 66% and 58% | Population Hoechst High Intensity Objects (%) [5]: 5% and 2% | Population Membrane Permeable-Phenotype (%) [5]: 1% and 4% | Population Mitochondria Different-Phenotype (%) [5]: 1% and 6% | Population Mitotic Cells (%) [5]: 40% and 57% | Population Normal (%) [5]: 94% and 97% | Population Pyknosed Nuclei (%) [5]: 19% and 15% | Population Tubulin-Different-Phenotype (%) [5]: 32% and 50% | Total Cell Count [5]: 146 and 127 | Population Apoptotic (%) [6]: 58% and 77% | Population Fragmented Nuclei (%) [6]: 19% and 40% | Population Healthy Nuclei (%) [6]: 58% and 43% | Population Hoechst High Intensity Objects (%) [6]: 2% and 5% | Population Membrane Permeable-Phenotype (%) [6]: 1% and 10% | Population Mitotic Cells (%) [6]: 41% and 22% | Population Normal (%) [6]: 97% and 94% | Population Pyknosed Nuclei (%) [6]: 22% and 16% | Population Tubulin-Different-Phenotype (%) [6]: 26% and 73% | Total Cell Count [6]: 143 and 119

C[C@@H]1CC(=O)Nc2cccc(-c3ccc4c(c3)c(-c3cnn(C)c3)nn4C)c2N1
Population Apoptotic (%) [1]: 38% | Population Fragmented Nuclei (%) [1]: 20% and 26% | Population Healthy Nuclei (%) [1]: 63% and 47% | Population Hoechst High Intensity Objects (%) [1]: 1% and 5% | Population Membrane Permeable-Phenotype (%) [1]: 0% and 8% | Population Mitochondria Different-Phenotype (%) [1]: 4% and 12% | Population Mitotic Cells (%) [1]: 61% | Population Normal (%) [1]: 98% and 94% | Population Pyknosed Nuclei (%) [1]: 15% and 26% | Population Tubulin-Different-Phenotype (%) [1]: 31% and 51% | Total Cell Count [1]: 115 and 105 | Population Apoptotic (%) [2]: 40% and 30% | Population Fragmented Nuclei (%) [2]: 17% and 11% | Population Healthy Nuclei (%) [2]: 65% and 58% | Population Hoechst High Intensity Objects (%) [2]: 5% and 6% | Population Membrane Permeable-Phenotype (%) [2]: 1% and 7% | Population Mitotic Cells (%) [2]: 59% and 69% | Population Normal (%) [2]: 94% and 93% | Population Pyknosed Nuclei (%) [2]: 17% and 30% | Population Tubulin-Different-Phenotype (%) [2]: 63% and 68% | Total Cell Count [2]: 161 and 126 | Population Apoptotic (%) [3]: 57% and 35% | Population Fragmented Nuclei (%) [3]: 16% and 29% | Population Healthy Nuclei (%) [3]: 67% and 50% | Population Hoechst High Intensity Objects (%) [3]: 2% and 7% | Population Membrane Permeable-Phenotype (%) [3]: 2% and 11% | Population Mitochondria Different-Phenotype (%) [3]: 5% and 9% | Population Mitotic Cells (%) [3]: 42% and 65% | Population Normal (%) [3]: 97% and 92% | Population Pyknosed Nuclei (%) [3]: 15% and 19% | Population Tubulin-Different-Phenotype (%) [3]: 33% and 60% | Total Cell Count [3]: 122 and 112 | Population Apoptotic (%) [4]: 75% and 42% | Population Fragmented Nuclei (%) [4]: 19% and 13% | Population Healthy Nuclei (%) [4]: 69% and 57% | Population Hoechst High Intensity Objects (%) [4]: 10% and 5% | Population Membrane Permeable-Phenotype (%) [4]: 0% and 1% | Population Mitotic Cells (%) [4]: 25% and 57% | Population Normal (%) [4]: 89% and 94% | Population Pyknosed Nuclei (%) [4]: 11% and 29% | Population Tubulin-Different-Phenotype (%) [4]: 66% and 76% | Total Cell Count [4]: 158 and 119 | Population Apoptotic (%) [5]: 50% and 30% | Population Fragmented Nuclei (%) [5]: 25% and 36% | Population Healthy Nuclei (%) [5]: 60% and 50% | Population Hoechst High Intensity Objects (%) [5]: 5% and 2% | Population Mitochondria Different-Phenotype (%) [5]: 6% and 8% | Population Mitotic Cells (%) [5]: 50% and 69% | Population Normal (%) [5]: 94% and 97% | Population Pyknosed Nuclei (%) [5]: 14% and 13% | Population Tubulin-Different-Phenotype (%) [5]: 21% and 60% | Total Cell Count [5]: 114 and 102 | Population Apoptotic (%) [6]: 92% and 60% | Population Fragmented Nuclei (%) [6]: 17% | Population Healthy Nuclei (%) [6]: 73% and 62% | Population Hoechst High Intensity Objects (%) [6]: 3% and 4% | Population Membrane Permeable-Phenotype (%) [6]: 0% and 6% | Population Normal (%) [6]: 96% and 95% | Population Pyknosed Nuclei (%) [6]: 8% and 19% | Population Tubulin-Different-Phenotype (%) [6]: 68% and 69% | Total Cell Count [6]: 162 and 122
